# From PubChem BioAssay
# Calls of active or inactive are those of the source.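 How the source made its calls, unless noted: active means inhibition at or above 50% at 10 µM; inactive means inhibition below 50%.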
# Tests used:
# [1] = inhibitors of TNFa-induced NFkB p65 translocation, primary screen, imaging, HUVEC, MLSMR starter and 10KST1 sets (AID 438;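 active means inhibition above 20% together with a positive visual image hit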;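 further: compound added about 3h40 before a 20 min TNFalpha stimulation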;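 on inhibition: signal is the nuclear over cytoplasmic p65 intensity ratio per well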); conditions: HUVEC TNFa-induced p65 nuclear translocation; cell count: measured here: nuclei count (cytotoxicity indicator), at 2.08 µM; inhibition: at 2 µM, stronger effect = higher value, 0% TNFa-plus-vehicle, 100% no-TNFa wells
# [2] = reduction of polyQ htt aggregates in cells – imaging, exon1htt(103Q)mCFP cells, high-content imaging, primary screen (AID 483;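 active means visual image review flags a hit and inhibition of aggregation exceeds 20%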;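 further: compound exposure lasted 3 days before fixation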;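 on nuclei count: percent of the per-plate median nuclei count of sample wells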); conditions: exon1htt(103Q)mCFP cell line, aggregate imaging, at 2 µM; inhibition of aggregation: stronger effect = higher value; nuclei count: measured here: cell count, toxicity
# [3] = endothelial E-selectin expression blockers – imaging, HUVEC, immunofluorescence, MLSMR starter and 10KST1 sets, primary screen (AID 487;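 active means visually confirmed hit in the image check and inhibition above 20%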;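 on inhibition: signal is fraction of cell area covered by stained E-selectin grains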;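 on nuclei count: 100% = median nuclei count of all wells on the same plate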); conditions: HUVEC TNFalpha-induced E-selectin immunofluorescence imaging, at 2 µM; inhibition: stronger effect = higher value; nuclei count: measured here: cell number, toxicity
# [4] = biological target: Voltage-gated potassium channel subunit beta-2 (Rattus norvegicus) (UniProt P62483); test: inhibitors of rat Kvbeta2 reductase activity – biochemical, NADPH fluorescence, primary screen (AID 622;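 active means fluorescence slope higher than the sample average by over 3 SD, cut at about -0.22 in these data, passing the limit was not always enough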;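 further: slope of raw intensity against log time taken from 70 to 1610 s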); conditions: recombinant KvBeta, 4-cyanobenzaldehyde reduction, at 10 µM, stronger effect = higher value
# Sequence of Voltage-gated potassium channel subunit beta-2 (Rattus norvegicus) (P62483 whole entry, looked up): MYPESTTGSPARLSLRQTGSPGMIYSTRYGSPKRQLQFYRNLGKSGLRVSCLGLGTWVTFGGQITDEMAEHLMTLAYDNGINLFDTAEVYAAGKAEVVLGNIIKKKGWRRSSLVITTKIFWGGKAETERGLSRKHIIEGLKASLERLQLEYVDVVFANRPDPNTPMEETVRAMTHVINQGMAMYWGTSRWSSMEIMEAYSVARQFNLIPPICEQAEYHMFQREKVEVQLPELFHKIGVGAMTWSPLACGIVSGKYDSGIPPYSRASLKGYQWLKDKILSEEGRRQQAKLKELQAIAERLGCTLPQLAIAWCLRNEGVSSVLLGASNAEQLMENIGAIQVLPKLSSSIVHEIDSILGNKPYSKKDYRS
# [5] = biological target: Voltage-gated potassium channel subunit beta-2 (Rattus norvegicus) (UniProt P62483); test: enhancers of rat Kvbeta2 NADPH turnover – biochemical, NADPH fluorescence, primary screen (AID 623;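 active means NADPH fluorescence slope more negative than the mean of all samples by about 3 SD, 99.7% confidence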;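 further: fluorescence intensity change per second fitted from 20 to 320 s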); conditions: Recombinant KvBeta, NADPH fluorescence decrease slope, 10 min; at 10 µM; stronger effect = lower value
# [6] = biological target: Muscarinic acetylcholine receptor M4 (Homo sapiens) (UniProt P08173); test: M4-linked GIRK flux change, two-sided – cell-based, HEK293 M4/GIRK, thallium flux, BTC-AM, M4 allosteric agonist project, primary screen (AID 625;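 active means fluorescence slope after compound addition differing from the mean of all tested samples at 99.7% confidence, mostly higher but some lower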;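 further: thallium influx through GIRK channels coupled to M4 in HEK293 cells with BTC-AM dye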); conditions: at 10 µM, actives lie on both sides
# Sequence of Muscarinic acetylcholine receptor M4 (Homo sapiens) (P08173 whole entry, looked up): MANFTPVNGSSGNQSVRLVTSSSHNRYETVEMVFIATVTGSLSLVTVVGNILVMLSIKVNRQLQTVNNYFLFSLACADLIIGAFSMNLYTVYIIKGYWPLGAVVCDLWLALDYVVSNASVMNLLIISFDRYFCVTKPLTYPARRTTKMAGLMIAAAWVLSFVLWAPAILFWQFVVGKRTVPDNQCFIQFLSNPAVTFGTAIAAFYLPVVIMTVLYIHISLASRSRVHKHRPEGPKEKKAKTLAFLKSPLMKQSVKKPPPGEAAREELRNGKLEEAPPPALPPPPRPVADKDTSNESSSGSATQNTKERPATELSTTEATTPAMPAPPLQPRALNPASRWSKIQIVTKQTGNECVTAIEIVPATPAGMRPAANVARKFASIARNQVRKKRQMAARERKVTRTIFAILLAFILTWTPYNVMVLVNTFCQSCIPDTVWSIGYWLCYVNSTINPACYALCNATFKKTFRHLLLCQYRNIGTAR
# Summary of the method: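 assay system = HEK293 cells with M4 receptor and GIRK channels | medium = pH 7.3 thallium assay buffer | doses = 10 µM final, single point | timing = cells overnight at 37 °C, BTC-AM loading 1 h, reads 2 min total | signal = BTC-AM fluorescence, 1 Hz kinetic reads | read-out = post-addition slope, 15–24 s, of baseline-normalized fluorescence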
# [7] = blockers of RIG-like receptor reporter activation – cell-based, Sendai virus stimulus, luciferase, 10K MLSCN set, TLR/RLR signaling modifier project, primary screen (AID 602276); conditions: HEK293 RL24 IRF3 luciferase reporter, at 10 µM, stronger effect = higher value;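 further: firefly luciferase from ISG56 promoter only with Renilla not read in this screen; 0% = Sendai virus plus DMSO and 100% = medium plus DMSO without virus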
# [8] = TLR3 IRF3 reporter activation blockers – cell-based, poly I:C stimulus, luciferase, 10K MLSCN set, primary screen (AID 602277;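 active means inhibition of the reporter signal at or above 50%; inactive means inhibition below 50%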); conditions: HEK293-TLR3 RL24 IRF3 luciferase reporter, at 10 µM, stronger effect = higher value
structure (smiles),measurement,setting,value
N#Cc1cnc(SCC(=O)Nc2ccccc2C(F)(F)F)nc1N,cell count,[1],743
same,inhibition,[1],2.2% (inactive)
same,inhibition of aggregation,[2],15.1% (inactive)
same,nuclei count,[2],102%
same,inhibition,[3],-205% (inactive)
same,nuclei count,[3],121%
same,fluorescence slope,[4],-0.371 (inactive)
same,NADPH fluorescence slope,[5],5.4e-05 (inactive)
same,fluorescence slope,[6],0.00496 (inactive)
same,inhibition,[7],14% (inactive)
same,inhibition,[8],22.7% (inactive)
Cc1nc(C)c(C(=O)Nc2ccc(Oc3ccccc3)cc2)o1,cell count,[1],405
same,inhibition,[1],0.6% (inactive)
same,inhibition of aggregation,[2],-26.8% (inactive)
same,nuclei count,[2],105%
same,inhibition,[3],-128% (inactive)
same,nuclei count,[3],119%
same,fluorescence slope,[4],-0.306 (inactive)
same,NADPH fluorescence slope,[5],-2.3e-05 (inactive)
same,fluorescence slope,[6],0.00832 (inactive)
same,inhibition,[7],-20.2% (inactive)
same,inhibition,[8],-128% (inactive)
N#Cc1c(NC(=O)CSc2nc(N)cc(=O)[nH]2)sc2c1CCCCCC2,cell count,[1],728
same,inhibition,[1],-14% (inactive)
same,inhibition of aggregation,[2],-2% (inactive)
same,nuclei count,[2],115%
same,inhibition,[3],-105% (inactive)
same,nuclei count,[3],122%
same,fluorescence slope,[4],-0.578 (inactive)
same,NADPH fluorescence slope,[5],-3.4e-05 (inactive)
same,fluorescence slope,[6],0.00398 (inactive)
same,inhibition,[7],-11.2% (inactive)
same,inhibition,[8],-48.5% (inactive)
N#Cc1c(N)nc(SCc2ccncc2)c(C#N)c1-c1cccs1,cell count,[1],321
same,inhibition,[1],10.9% (inactive)
same,inhibition of aggregation,[2],-2.2% (inactive)
same,nuclei count,[2],32.8%
same,inhibition,[3],13.8% (inactive)
same,nuclei count,[3],107%
same,fluorescence slope,[4],-0.529 (inactive)
same,NADPH fluorescence slope,[5],-2.3e-05 (inactive)
same,fluorescence slope,[6],0.0051 (inactive)
same,inhibition,[7],26.1% (inactive)
same,inhibition,[8],25.1% (inactive)
O=C(C1CC1)N1CCc2cc(S(=O)(=O)N(CCO)Cc3ccccc3)ccc21,cell count,[1],612
same,inhibition,[1],7.7% (inactive)
same,inhibition of aggregation,[2],-16% (inactive)
same,nuclei count,[2],108%
same,inhibition,[3],-91% (inactive)
same,nuclei count,[3],122%
same,fluorescence slope,[4],-0.498 (inactive)
same,NADPH fluorescence slope,[5],0.000108 (inactive)
same,fluorescence slope,[6],0.00651 (inactive)
same,inhibition,[7],-3.85% (inactive)
same,inhibition,[8],-12.4% (inactive)
NC(=O)c1nsnc1-c1ccccc1O,cell count,[1],504
same,inhibition,[1],-9.3% (inactive)
same,inhibition of aggregation,[2],-3.4% (inactive)
same,nuclei count,[2],107%
same,inhibition,[3],20.3% (inactive)
same,nuclei count,[3],100%
same,fluorescence slope,[4],-0.531 (inactive)
same,NADPH fluorescence slope,[5],0.0001 (inactive)
same,fluorescence slope,[6],0.00622 (inactive)
same,inhibition,[7],-10.2% (inactive)
same,inhibition,[8],-7.73% (inactive)
COCCN1C(=O)C(=O)/C(=C(/O)c2cccc(S(=O)(=O)N(C)C)c2)C12C(=O)N(C)c1ccccc12 (stereo not drawn),cell count,[1],584
same,inhibition,[1],-22.3% (inactive)
same,inhibition of aggregation,[2],5.4% (inactive)
same,nuclei count,[2],115%
same,inhibition,[3],-76.4% (inactive)
same,nuclei count,[3],107%
same,fluorescence slope,[4],-0.483 (inactive)
same,NADPH fluorescence slope,[5],-5e-05 (inactive)
same,fluorescence slope,[6],0.00617 (inactive)
same,inhibition,[7],8.34% (inactive)
same,inhibition,[8],33.7% (inactive)
Nc1nnc(SCCOc2ccccc2)s1,cell count,[1],417
same,inhibition,[1],-0.9% (inactive)
same,inhibition of aggregation,[2],2.2% (inactive)
same,nuclei count,[2],108%
same,inhibition,[3],-70% (inactive)
same,nuclei count,[3],98.8%
same,fluorescence slope,[4],-0.535 (inactive)
same,NADPH fluorescence slope,[5],-1.2e-05 (inactive)
same,fluorescence slope,[6],0.00525 (inactive)
same,inhibition,[7],-8.16% (inactive)
same,inhibition,[8],-14% (inactive)
